# Results: ChEMBL document CHEMBL1154185 (J Med Chem, 2009)
# Activity calls are given as the source filed them.
# Legend:
# U-373MG ATCC [1] = test: Increase in polymerized actin levels in proapoptotic stimuli-resistant human U373 cells at 5 uM after 6 hrs by fluorescence microscopy; format: functional, cell-based
# Procedure, shortened: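 U373 cells, untreated or exposed to 5 μM for 6 h, stained and imaged by computer-assisted fluorescence microscopy. Fibrillar (polymerized) actin labelled with Alexa Fluor488-phallacidin (green); globular actin with Alexa Fluor594-DNase I (red).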
# A549 [2] = test: Cytostatic activity against proapoptotic stimuli-resistant human A549 cells at 5 uM after 72 hrs by quantitative video microscopy; format: functional, cell-based
# Procedure, shortened: (§1)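 Phase-contrast time-lapse videomicroscopy with 5 μM for 72 h vs untreated control. Growth level = cell count in last frame / first frame (0 h). Global growth ratio compares treated with control growth level. Counts done in triplicate with an interactive tool. Morphology followed over the same period.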
# A549 [3] = test: Inhibition of cell migration of proapoptotic stimuli-resistant human A549 cells at 5 uM by quantitative video microscopy; format: functional, cell-based
# Procedure, shortened: (§2)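 Quantitative videomicroscopy of cells untreated or given 0.5 or 5 μM. Migration scored as MRDO, the greatest linear distance each single cell travels from its origin, over 12 or 24 h of observation. Means ± SEMs.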
# NHDF = test: Growth inhibition of human NHDF after 72 hrs by MTT assay; format: cell-based
# Procedure, shortened: (§3)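 Cells plated 24 h in 96-well plates (10,000-40,000 cells/mL by cell type) in MEM (5% or 10% heat-inactivated FBS; with 100 μM non-essential amino acids for WI-38 and NHDF) or RPMI 10% FBS (A549), then exposed 72 h to compound up to 100 μM; MTT reduction read at 570 nm (reference 630 nm); sextuplicate.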
# U-373MG ATCC [4] = test: Inhibition of cell migration of proapoptotic stimuli-resistant human U373 cells at 5 uM by quantitative video microscopy; format: functional, cell-based; procedure, shortened: as §2
# U-373MG ATCC [5] = test: Induction of non-apoptotic cell death in human U373 cells at 50 uM after 72 hrs by annexin-V/propidium iodide staining based flow cytometry; format: functional
# Procedure, shortened: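 Flow cytometry with annexin-V/propidium iodide double staining after 72 h. U373 given 0, 5 or 50 μM; MCF-7 treated 72 h with a 1 μM pro-apoptotic positive control. Early apoptosis = AV+/PI−, late = AV+/PI+, non-apoptotic death = AV−/PI+. Means ± SEMs.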
# A549 [6] = test: Reduction in mitosis occurrence in proapoptotic stimuli-resistant human A549 cells at 5 uM after 72 hrs by quantitative video microscopy; format: functional; set-up: scale not given: the % may be the effect or the level left
# Procedure, shortened: (§4)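 Cells treated 72 h with 5 μM compound and filmed by computer-assisted phase-contrast videomicroscopy; mitoses counted within a 2 mm² frame over the 72 h observation period, compared with untreated control.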
# U-373MG ATCC [7] = test: Cytotoxic activity against proapoptotic stimuli-resistant human U373 cells assessed as induction of cell death at 5 uM after 72 hrs by quantitative video microscopy; format: functional, cell-based; procedure, shortened: as §1
# U-373MG ATCC [8] = test: Cytostatic activity against proapoptotic stimuli-resistant human U373 cells at 5 uM after 72 hrs by quantitative video microscopy; format: functional, cell-based; procedure, shortened: as §1
# [9] = Growth inhibition of proapoptotic stimuli-resistant human U373 cells after 72 hrs by MTT assay; format: functional, cell-based, U-373MG ATCC; settings: Homo sapiens, U373 MG, 72 h
# Procedure, shortened: (§5)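 MTT assay. Cells were plated at 10,000–40,000 cells/mL and left 24 h to attach, then exposed to compound for 72 h (untreated controls). Formazan was read at 570 nm (reference 630 nm). Tested up to 10 μM (first panel) or up to 100 μM (second panel). Sextuplicate. U373 grown in MEM + 5% FBS; Hs683, SK-MEL-28 and B16F10 in RPMI + 10% FBS.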
# [10] = Growth inhibition of proapoptotic stimuli-sensitive human Hs683 cells after 72 hrs by MTT assay; format: functional, cell-based, Hs 683; settings: Homo sapiens, Hs 683, 72 h; procedure, shortened: as §5
# U-373MG ATCC [11] = test: Reduction of colony formation in undifferentiated proapoptotic stimuli-resistant human U373 cells at 5 uM under anchorage-independent culture conditions by quantitative video microscopy; format: functional, cell-based
# [12] = Growth inhibition of proapoptotic stimuli-resistant human OE21 cells after 72 hrs by MTT assay; format: functional, cell-based; settings: Homo sapiens, OE21, 72 h
# SK-MEL-28 = test: Growth inhibition of proapoptotic stimuli-resistant human SK-MEL-28 cells after 72 hrs by MTT assay; format: functional, cell-based; settings: Homo sapiens, SK-MEL-28, 72 h; procedure, shortened: as §5
# U-373MG ATCC [13] = test: Inhibition of cytokinesis in proapoptotic stimuli-resistant human U373 cells at 5 uM after 72 hrs by quantitative video microscopy; format: functional, cell-based
# Procedure, shortened: (§6)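 Quantitative videomicroscopy with 5 μM for 72 h. Mitoses counted within a 2 mm² frame over the 72 h observation. Single cells in treated colonies were tracked at high magnification to follow mitosis and cytokinesis over time.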
# [14] = Growth inhibition of human WI38 cells after 72 hrs by MTT assay; format: cell-based; settings: WI-38, 72 h; procedure, shortened: as §3
# A549 [15] = test: Increase in polymerized actin levels in proapoptotic stimuli-resistant human A549 cells at 5 uM after 6 hrs by fluorescence microscopy; format: functional, cell-based
# Mus musculus = test: Toxicity in iv dosed mouse assessed as reduction of body weight at 5 to 80 mg/kg, iv administered once daily for 5 consecutive days measured after 28 days; format: organism-based; set-up: dose 5-80 mg/kg, route intravenous; settings: in vivo, 672 h
# Procedure, shortened: (§7)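 Healthy mice given compound i.v. (tail vein) in 50 μL saline once daily for 5 consecutive days (Monday-Friday) at 5, 10, 20, 40 or 80 mg/kg; 3 mice per group; body weight and survival followed over 28 days; MTD defined as dose just below lowest dose killing at least one mouse; means ± SEM.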
# B16-F10 [16] = test: Antitumor activity against mouse B16F10 cells implanted in B6D2F1 mouse assessed as increase in mouse survival at 40 mg/kg, iv administered thrice weekly for 3 consecutive weeks starting from 5th day post tumor grafting; format: functional, organism-based; set-up: dose 40 mg/kg
# Procedure, shortened: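 Female B6D2F1 mice (17-19 g) received stereotactic brain implants of B16F10 melanoma cells, all on the same day. Treatment started on day 5 post-graft: 40 mg/kg i.v. (tail vein) in 50 μL, Mon/Wed/Fri for 3 consecutive weeks. Controls received 50 μL saline i.v.; the reference arm got cisplatin 5 mg/kg i.p. on the same schedule. 11 mice per group; survival analysed.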
# A549 [17] = test: Reduction of colony formation in undifferentiated proapoptotic stimuli-resistant human A549 cells at 5 uM under anchorage-independent culture conditions by quantitative video microscopy; format: functional, cell-based
# Procedure, shortened: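 Soft-agar (anchorage-independent) culture of A549 cells, without or with 5 μM, for 38 days after plating. Colonies counted in three 0.4 mm² areas per condition, experiment in hexaplicate. Means ± SEMs.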
# U-373MG ATCC [18] = test: Increase in actin cytoskeleton rigidity in proapoptotic stimuli-resistant human U373 cells at 5 uM after 6 hrs by fluorescence microscopy
# B16-F10 [19] = test: Antitumor activity against mouse B16F10 cells implanted in iv dosed B6D2F1 mouse assessed as active dose increasing mouse survival administered thrice weekly for 3 consecutive weeks starting from 5th day post tumor grafting; format: functional
# [20] = Growth inhibition of human WS1 cells after 72 hrs by MTT assay; format: cell-based; settings: WS1, 72 h; procedure, shortened: as §3
# U-373MG ATCC [21] = test: Reduction of colony formation in undifferentiated proapoptotic stimuli-resistant human U373 cells at 0.5 uM under anchorage-independent culture conditions by quantitative video microscopy; format: functional, cell-based
# A549 [22] = test: Inhibition of cytokinesis in proapoptotic stimuli-resistant human A549 cells at 5 uM after 72 hrs by quantitative video microscopy; format: functional, cell-based; procedure, shortened: as §6
# A549 [23] = test: Growth inhibition of proapoptotic stimuli-resistant human A549 cells after 72 hrs by MTT assay; format: functional, cell-based; settings: Homo sapiens, A549, 72 h; procedure, shortened: as §3
# B16-F10 [24] = test: Growth inhibition of proapoptotic stimuli-sensitive mouse B16F10 cells after 72 hrs by MTT assay; format: functional, cell-based; settings: Mus musculus, B16-F10, 72 h; procedure, shortened: as §5
# [25] = Toxicity in iv dosed mouse administered once daily for 5 consecutive days measured after 28 days; format: organism-based; settings: in vivo; procedure, shortened: as §7
# A549 [26] = test: Cytotoxic activity against proapoptotic stimuli-resistant human A549 cells assessed as induction of cell death at 5 uM after 72 hrs by quantitative video microscopy; format: functional, cell-based; procedure, shortened: as §1
# [27] = Reduction in mitosis occurrence in proapoptotic stimuli-resistant human U373 cells at 5 uM after 72 hrs by quantitative video microscopy; format: functional, U-373MG ATCC; set-up: scale not given: the % may be the effect or the level left; procedure, shortened: as §4
# A549 [28] = test: Reduction of colony formation in undifferentiated proapoptotic stimuli-resistant human A549 cells at 5 uM under anchorage-independent culture conditions by quantitative video microscopy
compound,measurement,setting,value
O[C@H]1[C@H]2c3cc4c(cc3CN3CCC(=C[C@@H]1O)[C@H]23)OCO4 [LYCORINE],Activity,U-373MG ATCC [1],Active
same,Activity,A549 [2],Active
same,Activity,A549 [3],Active
same,IC50,NHDF,> 100 µM
same,Activity,U-373MG ATCC [4],Active
same,Activity,U-373MG ATCC [5],Active
same,Activity,A549 [6],>=90%
same,Activity,U-373MG ATCC [7],inactive
same,Activity,U-373MG ATCC [8],Active
same,IC50,[9],7.6 µM
same,IC50,[10],6.7 µM
same,Activity,U-373MG ATCC [11],Active
same,IC50,[12],5.1 µM
same,IC50,SK-MEL-28,8.5 µM
same,Activity,U-373MG ATCC [13],Active
same,IC50,[14],> 100 µM
same,Activity,A549 [15],Active
same,Activity,Mus musculus,Non-toxic
same,Activity,B16-F10 [16],Active
same,Activity,A549 [17],Active
same,Activity,U-373MG ATCC [18],Active
same,Dose,B16-F10 [19],40 mg/kg
same,IC50,[20],> 100 µM
same,Activity,U-373MG ATCC [21],Active
same,Activity,A549 [22],Active
same,IC50,A549 [23],4.3 µM
same,IC50,B16-F10 [24],6.3 µM
same,MTD at 672 h,[25],> 80 mg/kg
same,Activity,A549 [26],inactive
same,Activity,[27],>=90%
same,Activity,A549 [28],Active
